{"source": "ChEMBL document CHEMBL1124366", "about": "“Synthesis and biological properties of N63-carboxamides of teicoplanin antibiotics. Structure-activity relationships” (J Med Chem, 1989)", "assay_type_in_all_cases": "functional", "key": {"Enterococcus faecalis": {"system": "Enterococcus faecalis", "test": "In vitro minimum inhibitory concentration against Streptococcus faecalis ATCC 7080"}, "Proteus vulgaris": {"system": "Proteus vulgaris", "test": "In vitro minimum inhibitory concentration against Proteus vulgaris X 19 ATCC 881"}, "Streptococcus pneumoniae": {"system": "Streptococcus pneumoniae", "test": "In vitro minimum inhibitory concentration against Streptococcus pneumoniae UC41"}, "Streptococcus pyogenes [1]": {"system": "Streptococcus pyogenes", "test": "Subcutaneously administration into mice infected with Streptococcus pyogenes C 203", "conditions": "sc", "how_it_was_run": "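Mice (five per treatment group, five groups) infected intraperitoneally with about 10⁵ cells of Strep. pyogenes C 203, about 100× the LD50. ED50 (mg/kg) was calculated from the percentage of mice surviving at each dose on day 7.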"}, "[2]": {"system": "Staphylococcus haemolyticus", "test": "In vitro minimum inhibitory concentration against Staphylococcus hemolyticus 602 cell line", "conditions": "strain 602"}, "Staphylococcus aureus": {"system": "Staphylococcus aureus", "test": "In vitro minimum inhibitory concentration against Staphylococcus aureus Tour"}, "Escherichia coli": {"system": "Escherichia coli", "test": "In vitro minimum inhibitory concentration against Escherichia coli SKF 12140"}, "[3]": {"system": "Staphylococcus epidermidis", "test": "In vitro minimum inhibitory concentration against Staphylococcus epidermis ATCC 12228"}, "Streptococcus pyogenes [4]": {"system": "Streptococcus pyogenes", "test": "In vitro minimum inhibitory concentration against Streptococcus pyogenes C 203"}, "Pseudomonas aeruginosa": {"system": "Pseudomonas aeruginosa", "test": "In vitro minimum inhibitory concentration against Pseudomonas aeruginosa ATCC 10145"}}, "data": [{"compound": "CNCCNC(=O)[C@H]1NC(=O)[C@H]2NC(=O)[C@H](NC(=O)[C@@H]3NC(=O)[C@H]4NC(=O)[C@@H](Cc5ccc(c(Cl)c5)Oc5cc3cc(c5O)Oc3ccc(cc3Cl)[C@H]2O)NC(=O)[C@H](N)c2ccc(O)c(c2)Oc2cc(O)cc4c2)c2ccc(O)c(c2)-c2c(O)cc(O)cc21", "values": [{"measurement": "MIC", "setting": "Enterococcus faecalis", "value": 0.12, "unit": "mg/L"}, {"measurement": "MIC", "setting": "Proteus vulgaris", "value": 32, "unit": "mg/L"}, {"measurement": "MIC", "setting": "Streptococcus pneumoniae", "value": 0.12, "unit": "mg/L"}, {"measurement": "ED50", "setting": "Streptococcus pyogenes [1]", "value": 2.2, "unit": "mg/kg"}, {"measurement": "MIC", "setting": "[2]", "value": 0.06, "unit": "mg/L"}, {"measurement": "MIC", "setting": "Staphylococcus aureus", "value": 0.06, "unit": "mg/L"}, {"measurement": "MIC", "setting": "Escherichia coli", "value": 4, "unit": "mg/L"}, {"measurement": "MIC", "setting": "[3]", "value": 0.03, "unit": "mg/L"}, {"measurement": "MIC", "setting": "Streptococcus pyogenes [4]", "value": 0.06, "unit": "mg/L"}, {"measurement": "MIC", "setting": "Pseudomonas aeruginosa", "value": 32, "unit": "mg/L"}]}, {"compound": "CCNCCNC(=O)[C@H]1NC(=O)[C@H]2NC(=O)[C@H](NC(=O)[C@@H]3NC(=O)[C@H]4NC(=O)[C@@H](Cc5ccc(c(Cl)c5)Oc5cc3cc(c5O)Oc3ccc(cc3Cl)[C@H]2O)NC(=O)[C@H](N)c2ccc(O)c(c2)Oc2cc(O)cc4c2)c2ccc(O)c(c2)-c2c(O)cc(O)cc21", "values": [{"measurement": "MIC", "setting": "Enterococcus faecalis", "value": 0.12, "unit": "mg/L"}, {"measurement": "MIC", "setting": "Proteus vulgaris", "value": 64, "unit": "mg/L"}, {"measurement": "MIC", "setting": "Streptococcus pneumoniae", "value": 0.12, "unit": "mg/L"}, {"measurement": "ED50", "setting": "Streptococcus pyogenes [1]", "value": 1.25, "unit": "mg/kg"}, {"measurement": "MIC", "setting": "[2]", "value": 0.12, "unit": "mg/L"}, {"measurement": "MIC", "setting": "Staphylococcus aureus", "value": 0.06, "unit": "mg/L"}, {"measurement": "MIC", "setting": "Escherichia coli", "value": 8, "unit": "mg/L"}, {"measurement": "MIC", "setting": "[3]", "value": 0.06, "unit": "mg/L"}, {"measurement": "MIC", "setting": "Streptococcus pyogenes [4]", "value": 0.06, "unit": "mg/L"}, {"measurement": "MIC", "setting": "Pseudomonas aeruginosa", "value": 32, "unit": "mg/L"}]}, {"compound": "CCN1CCCC1CNC(=O)[C@H]1NC(=O)[C@H]2NC(=O)[C@H](NC(=O)[C@@H]3NC(=O)[C@H]4NC(=O)[C@@H](Cc5ccc(c(Cl)c5)Oc5cc3cc(c5O)Oc3ccc(cc3Cl)[C@H]2O)NC(=O)[C@H](N)c2ccc(O)c(c2)Oc2cc(O)cc4c2)c2ccc(O)c(c2)-c2c(O)cc(O)cc21", "note": "(some centres undefined)", "values": [{"measurement": "MIC", "setting": "Enterococcus faecalis", "value": 0.12, "unit": "mg/L"}, {"measurement": "MIC", "setting": "Proteus vulgaris", "value": 32, "unit": "mg/L"}, {"measurement": "MIC", "setting": "Streptococcus pneumoniae", "value": 0.06, "unit": "mg/L"}, {"measurement": "ED50", "setting": "Streptococcus pyogenes [1]", "value": 1.25, "unit": "mg/kg"}, {"measurement": "MIC", "setting": "[2]", "value": 0.12, "unit": "mg/L"}, {"measurement": "MIC", "setting": "Staphylococcus aureus", "value": 0.06, "unit": "mg/L"}, {"measurement": "MIC", "setting": "Escherichia coli", "value": 4, "unit": "mg/L"}, {"measurement": "MIC", "setting": "[3]", "value": 0.06, "unit": "mg/L"}, {"measurement": "MIC", "setting": "Streptococcus pyogenes [4]", "value": 0.06, "unit": "mg/L"}, {"measurement": "MIC", "setting": "Pseudomonas aeruginosa", "value": 64, "unit": "mg/L"}]}, {"compound": "CNCCN(C)C(=O)[C@H]1NC(=O)[C@H]2NC(=O)[C@H](NC(=O)[C@@H]3NC(=O)[C@H]4NC(=O)[C@@H](Cc5ccc(c(Cl)c5)Oc5cc3cc(c5O)Oc3ccc(cc3Cl)[C@H]2O)NC(=O)[C@H](N)c2ccc(O)c(c2)Oc2cc(O)cc4c2)c2ccc(O)c(c2)-c2c(O)cc(O)cc21", "values": [{"measurement": "MIC", "setting": "Enterococcus faecalis", "value": 0.12, "unit": "mg/L"}, {"measurement": "MIC", "setting": "Proteus vulgaris", "value": "> 128", "unit": "mg/L"}, {"measurement": "MIC", "setting": "Streptococcus pneumoniae", "value": 0.12, "unit": "mg/L"}, {"measurement": "ED50", "setting": "Streptococcus pyogenes [1]", "value": 1.25, "unit": "mg/kg"}, {"measurement": "MIC", "setting": "[2]", "value": 0.12, "unit": "mg/L"}, {"measurement": "MIC", "setting": "Staphylococcus aureus", "value": 0.12, "unit": "mg/L"}, {"measurement": "MIC", "setting": "Escherichia coli", "value": 16, "unit": "mg/L"}, {"measurement": "MIC", "setting": "[3]", "value": 0.06, "unit": "mg/L"}, {"measurement": "MIC", "setting": "Streptococcus pyogenes [4]", "value": 0.12, "unit": "mg/L"}, {"measurement": "MIC", "setting": "Pseudomonas aeruginosa", "value": 64, "unit": "mg/L"}]}, {"compound": "NCCNC(=O)[C@H]1NC(=O)[C@H]2NC(=O)[C@H](NC(=O)[C@@H]3NC(=O)[C@H]4NC(=O)[C@@H](Cc5ccc(c(Cl)c5)Oc5cc3cc(c5O)Oc3ccc(cc3Cl)[C@H]2O)NC(=O)[C@H](N)c2ccc(O)c(c2)Oc2cc(O)cc4c2)c2ccc(O)c(c2)-c2c(O)cc(O)cc21", "values": [{"measurement": "MIC", "setting": "Enterococcus faecalis", "value": 0.12, "unit": "mg/L"}, {"measurement": "MIC", "setting": "Proteus vulgaris", "value": 16, "unit": "mg/L"}, {"measurement": "MIC", "setting": "Streptococcus pneumoniae", "value": 0.12, "unit": "mg/L"}, {"measurement": "ED50", "setting": "Streptococcus pyogenes [1]", "value": 1.25, "unit": "mg/kg"}, {"measurement": "MIC", "setting": "[2]", "value": 0.12, "unit": "mg/L"}, {"measurement": "MIC", "setting": "Staphylococcus aureus", "value": 0.06, "unit": "mg/L"}, {"measurement": "MIC", "setting": "Escherichia coli", "value": 4, "unit": "mg/L"}, {"measurement": "MIC", "setting": "[3]", "value": 0.03, "unit": "mg/L"}, {"measurement": "MIC", "setting": "Streptococcus pyogenes [4]", "value": 0.06, "unit": "mg/L"}, {"measurement": "MIC", "setting": "Pseudomonas aeruginosa", "value": 16, "unit": "mg/L"}]}, {"compound": "N[C@H]1C(=O)N[C@@H]2Cc3ccc(c(Cl)c3)Oc3cc4cc(c3O)Oc3ccc(cc3Cl)[C@@H](O)[C@@H]3NC(=O)[C@H](NC(=O)[C@@H]4NC(=O)[C@@H](NC2=O)c2cc(O)cc(c2)Oc2cc1ccc2O)c1ccc(O)c(c1)-c1c(O)cc(O)cc1[C@@H](C(=O)NC1CN2CCC1CC2)NC3=O", "note": "(some centres undefined)", "values": [{"measurement": "MIC", "setting": "Enterococcus faecalis", "value": 0.12, "unit": "mg/L"}, {"measurement": "MIC", "setting": "Proteus vulgaris", "value": 64, "unit": "mg/L"}, {"measurement": "MIC", "setting": "Streptococcus pneumoniae", "value": 0.06, "unit": "mg/L"}, {"measurement": "ED50", "setting": "Streptococcus pyogenes [1]", "value": 0.46, "unit": "mg/kg"}, {"measurement": "MIC", "setting": "Staphylococcus aureus", "value": 0.12, "unit": "mg/L"}, {"measurement": "MIC", "setting": "Escherichia coli", "value": 8, "unit": "mg/L"}, {"measurement": "MIC", "setting": "[3]", "value": 0.06, "unit": "mg/L"}, {"measurement": "MIC", "setting": "Streptococcus pyogenes [4]", "value": 0.06, "unit": "mg/L"}, {"measurement": "MIC", "setting": "Pseudomonas aeruginosa", "value": 32, "unit": "mg/L"}]}]}
